Test results reported in article PMC3166234 (Analytical biochemistry, 2011).

Biological target: PFKFB3 2-kinase (Homo sapiens, UniProt Q16875)
Test: Steady-state inhibition kinetics of the PFKFB3 2-kinase
Assay type: biochemical
Outline: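 Recombinant human PFKFB3 2-kinase run in a two-step assay. F-2,6-P2 is first made with enzyme in TES pH 8.0, DTT, MgCl2 and Tween at 25°C, then stopped with KOH and neutralised. The product then allosterically activates PPi:PFK in an aldolase/TIM/GDH–NADH coupled system, read as A340 over 30 min. F-6-P, ATP and/or inhibitor concentrations are varied to define the inhibition type.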

Chain of PFKFB3 2-kinase (Q16875 whole entry): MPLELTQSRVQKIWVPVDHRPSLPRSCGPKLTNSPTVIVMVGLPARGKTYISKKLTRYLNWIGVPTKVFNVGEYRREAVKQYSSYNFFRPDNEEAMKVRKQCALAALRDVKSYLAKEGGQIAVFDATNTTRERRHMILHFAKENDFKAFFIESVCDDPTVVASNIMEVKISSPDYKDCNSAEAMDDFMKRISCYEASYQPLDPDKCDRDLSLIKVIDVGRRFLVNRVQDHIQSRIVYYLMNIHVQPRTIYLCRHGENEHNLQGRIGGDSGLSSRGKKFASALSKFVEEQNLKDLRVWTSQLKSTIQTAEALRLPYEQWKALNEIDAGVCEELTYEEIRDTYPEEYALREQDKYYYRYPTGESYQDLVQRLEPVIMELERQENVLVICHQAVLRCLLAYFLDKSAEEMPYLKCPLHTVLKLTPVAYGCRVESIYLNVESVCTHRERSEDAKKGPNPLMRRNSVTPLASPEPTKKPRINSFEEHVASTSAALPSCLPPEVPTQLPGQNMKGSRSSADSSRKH

type of inhibition against ATP (ATP varied): uncompetitive
type of inhibition against F-6-P (F-6-P varied): competitive
SMILES: CCOC(=O)/C=C(/C)Sc1cc(O)c2ccccc2c1O [NSC278631]
